In ChEMBL document CHEMBL1142348, “beta-N-Biaryl ether sulfonamide hydroxamates as potent gelatinase inhibitors: part 1. Design, synthesis, and lead identification” (Bioorg Med Chem Lett, 2008):
≈ marks a conversion by molar mass, not a printed value.

How the values were obtained:
[1] = molecular target: T1, 72 kDa type IV collagenase (Homo sapiens, UniProt P08253); assay: Inhibition of full length MMP2
Target sequence in this assay (P08253 whole entry, the tested form may be a part): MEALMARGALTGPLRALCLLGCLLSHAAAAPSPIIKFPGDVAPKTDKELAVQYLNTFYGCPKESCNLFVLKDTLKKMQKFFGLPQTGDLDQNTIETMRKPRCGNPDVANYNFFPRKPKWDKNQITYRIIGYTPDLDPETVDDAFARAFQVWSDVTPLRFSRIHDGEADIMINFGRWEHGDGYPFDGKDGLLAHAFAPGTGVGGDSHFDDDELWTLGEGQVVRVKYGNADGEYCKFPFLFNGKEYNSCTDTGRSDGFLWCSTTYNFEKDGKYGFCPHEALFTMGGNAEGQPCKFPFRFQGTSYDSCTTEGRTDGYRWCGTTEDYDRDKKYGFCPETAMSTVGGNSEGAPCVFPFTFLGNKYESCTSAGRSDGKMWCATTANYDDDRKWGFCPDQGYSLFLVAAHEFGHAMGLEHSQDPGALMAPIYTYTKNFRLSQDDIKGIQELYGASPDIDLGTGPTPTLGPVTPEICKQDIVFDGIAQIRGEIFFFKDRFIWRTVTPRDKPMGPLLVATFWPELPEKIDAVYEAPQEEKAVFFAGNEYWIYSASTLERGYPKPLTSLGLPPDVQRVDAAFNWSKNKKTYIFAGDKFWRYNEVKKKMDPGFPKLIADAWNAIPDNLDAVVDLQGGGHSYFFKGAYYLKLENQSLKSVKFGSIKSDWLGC

[2] = molecular target: T2, Matrix metalloproteinase-9 (Homo sapiens, UniProt P14780); assay: Inhibition of catalytic domain MMP9
Outline: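 Peptide-cleavage FRET assay using MMP-1 and -9 catalytic domains or full-length MMP-2, each titrated to give linear velocity. Enzyme was preincubated with inhibitor for 1 h at room temperature in 50 mM Hepes pH 7.4, 10 mM CaCl2, 0.05% Brij-35, final DMSO 0.04%. Eu/QSY7-labelled peptide substrate was then added for 15 min at room temperature, and liberated Eu fluorescence was read.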

[3] = Selectivity ratio, IC50 for full length MMP2 to IC50 for catalytic domain MMP9
Outline: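 Full-length MMP-2 and MMP-9 catalytic domain, each titrated for linear velocity, in 50 mM Hepes pH 7.4, 10 mM CaCl2, 0.05% Brij-35. Preincubated 1 h at room temperature with compound dilutions (final DMSO 0.04%). Eu/QSY7-quenched peptide substrate added for 15 min at room temperature; cleavage read as Eu fluorescence. Triplicate 16-point curves, nonlinear regression; ratio is MMP-2 IC50/MMP-9 IC50.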

[4] = molecular target: T2, Matrix metalloproteinase-9; assay: Inhibition of MMP9 catalytic domain at 10 uM
[5] = molecular target: T1, 72 kDa type IV collagenase; assay: Inhibition of full length MMP2 at 10 uM
Target sequence in this assay (P08253 110-660 limits assumed): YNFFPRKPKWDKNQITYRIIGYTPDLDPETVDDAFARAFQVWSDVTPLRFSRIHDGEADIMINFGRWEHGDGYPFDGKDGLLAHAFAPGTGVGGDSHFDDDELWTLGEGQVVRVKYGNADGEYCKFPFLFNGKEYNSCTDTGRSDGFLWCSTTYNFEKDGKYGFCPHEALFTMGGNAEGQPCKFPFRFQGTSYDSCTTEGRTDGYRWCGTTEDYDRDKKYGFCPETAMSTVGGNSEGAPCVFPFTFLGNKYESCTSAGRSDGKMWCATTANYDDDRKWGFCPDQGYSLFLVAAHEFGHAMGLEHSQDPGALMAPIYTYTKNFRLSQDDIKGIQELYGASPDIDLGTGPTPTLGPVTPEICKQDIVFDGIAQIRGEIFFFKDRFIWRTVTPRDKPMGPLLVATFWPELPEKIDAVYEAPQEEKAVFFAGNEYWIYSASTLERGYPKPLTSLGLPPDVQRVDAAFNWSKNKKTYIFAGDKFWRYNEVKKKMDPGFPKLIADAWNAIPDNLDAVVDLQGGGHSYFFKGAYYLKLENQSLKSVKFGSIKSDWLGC

Interstitial collagenase = molecular target: T3, Interstitial collagenase (Homo sapiens, UniProt P03956); assay: Inhibition of catalytic domain MMP1
T3 sequence (P03956 whole entry): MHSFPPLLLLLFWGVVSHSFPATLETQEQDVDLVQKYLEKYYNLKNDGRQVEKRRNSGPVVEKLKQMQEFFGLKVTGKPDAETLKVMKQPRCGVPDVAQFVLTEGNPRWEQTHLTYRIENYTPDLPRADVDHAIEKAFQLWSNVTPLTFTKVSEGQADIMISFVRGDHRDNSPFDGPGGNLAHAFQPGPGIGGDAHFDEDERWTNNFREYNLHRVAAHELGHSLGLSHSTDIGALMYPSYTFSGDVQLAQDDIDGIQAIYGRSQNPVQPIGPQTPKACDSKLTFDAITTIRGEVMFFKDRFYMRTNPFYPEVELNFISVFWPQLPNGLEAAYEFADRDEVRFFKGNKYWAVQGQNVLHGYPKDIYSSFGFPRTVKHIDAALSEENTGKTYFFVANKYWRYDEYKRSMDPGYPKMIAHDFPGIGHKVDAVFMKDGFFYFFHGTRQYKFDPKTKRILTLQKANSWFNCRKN

[6] = Solubility in water at pH 7; type: physicochemical
[7] = Volume of distribution in rat at steady state at 0.5 mg/kg, iv; type: ADME, organism-based; set-up: dose 0.5 mg/kg, route intravenous; conditions: in vivo, read-out: Vdss
Outline: (§1)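 Rats, n=4 per group, single intravenous dose of 0.5 mg/kg. Plasma Cmax was taken at t = 5 min. Apparent elimination half-life, AUC, steady-state volume of distribution and clearance were derived from the plasma profile. Values are means of the 4 animals.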

[8] = Stability in rat liver microsomes
[9] = Solubility in water at pH 2; type: physicochemical
[10] = Half life in rat at 0.5 mg/kg, iv; type: ADME, organism-based; set-up: dose 0.5 mg/kg, route intravenous; conditions: in vivo; outline: as §1
[11] = AUC in rat at 0.5 mg/kg, iv; type: ADME, organism-based; set-up: dose 0.5 mg/kg, route intravenous; conditions: plasma; outline: as §1
[12] = Stability in human liver microsomes
[13] = Cmax in rat at 0.5 mg/kg, iv; type: ADME, organism-based; set-up: dose 0.5 mg/kg, route intravenous; conditions: in vivo; outline: as §1
[14] = Clearance in rat at 0.5 mg/kg, iv; type: ADME, organism-based; set-up: dose 0.5 mg/kg, route intravenous; conditions: in vivo; outline: as §1

T2 sequence (P14780 whole entry, the tested form may be a part): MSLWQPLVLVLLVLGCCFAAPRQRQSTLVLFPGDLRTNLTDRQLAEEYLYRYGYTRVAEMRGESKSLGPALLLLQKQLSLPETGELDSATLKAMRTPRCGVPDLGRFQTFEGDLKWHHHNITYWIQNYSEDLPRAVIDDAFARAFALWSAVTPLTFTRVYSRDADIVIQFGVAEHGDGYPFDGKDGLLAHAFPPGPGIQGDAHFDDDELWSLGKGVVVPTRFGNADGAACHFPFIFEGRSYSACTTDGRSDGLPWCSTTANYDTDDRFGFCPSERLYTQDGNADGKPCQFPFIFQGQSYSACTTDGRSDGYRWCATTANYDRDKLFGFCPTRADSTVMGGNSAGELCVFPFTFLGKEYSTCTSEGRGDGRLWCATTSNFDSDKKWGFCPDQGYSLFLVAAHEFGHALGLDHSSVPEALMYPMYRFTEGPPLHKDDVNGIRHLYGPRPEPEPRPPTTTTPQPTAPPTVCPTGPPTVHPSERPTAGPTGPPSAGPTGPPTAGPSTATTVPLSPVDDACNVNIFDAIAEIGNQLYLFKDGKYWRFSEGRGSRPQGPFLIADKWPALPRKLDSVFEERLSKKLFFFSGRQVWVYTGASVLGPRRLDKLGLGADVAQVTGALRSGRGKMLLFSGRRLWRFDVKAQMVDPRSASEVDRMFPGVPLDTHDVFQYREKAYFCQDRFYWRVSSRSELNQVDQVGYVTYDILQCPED

| SMILES | IC50 [1] [nM] | IC50 [2] [nM] | Ratio IC50 [3] | other results |
| --- | --- | --- | --- | --- |
| CS(=O)(=O)N(C[C@H](O)C(=O)NO)c1ccc(S(=O)(=O)c2ccccc2)cc1 | > 10000 | > 10000 |  |  |
| CS(=O)(=O)N(C[C@H](O)C(=O)NO)c1ccc(Sc2ccc(F)cc2)cc1 | 283 | 104 | 2.7 |  |
| CS(=O)(=O)N(C[C@H](O)C(=O)NO)c1ccc(C#Cc2ccc(Cl)cc2)cc1 |  |  | 1.2 |  |
| Cc1ccc(Oc2ccc(N(C[C@H](O)C(=O)NO)S(=O)(=O)Cc3cccnc3)cc2)cc1 |  |  | 5.8 |  |
| CCCS(=O)(=O)N(C[C@H](O)C(=O)NO)c1ccc(Oc2ccc(C)cc2)cc1 |  |  | 4.1 |  |
| CO[C@@H](CN(c1ccc(Oc2ccc(C)cc2)cc1)S(C)(=O)=O)C(=O)NO | 36 | 3.8 |  |  |
| Cc1ccc(Oc2ccc(N(CC(=O)NO)S(C)(=O)=O)cc2)cc1 | 73 | 31 |  |  |
| Cc1ccc(Oc2ccc(N(C[C@H](O)C(=O)O)S(C)(=O)=O)cc2)cc1 |  |  |  | inhibition [4]: < 10%; inhibition [5]: < 10% |
| CS(=O)(=O)N(C[C@H](O)C(=O)NO)c1ccc(OCc2ccc(F)cc2)cc1 | 2320 | 4820 | 0.5 | IC50 (Interstitial collagenase): > 10000 nM |
| Cc1ccc(Sc2ccc(N(C[C@H](O)C(=O)NO)S(C)(=O)=O)cc2)cc1 | 297 | 54 | 5.5 |  |
| CS(=O)(=O)N(C[C@H](O)C(=O)NO)c1ccc(OCc2ccc(Cl)cc2)cc1 | 893 | 984 | 0.9 | IC50 (Interstitial collagenase): > 10000 nM |
| CCS(=O)(=O)N(C[C@H](O)C(=O)NO)c1ccc(Oc2ccc(C)cc2)cc1 | 142 | 28 | 5.1 |  |
| CS(=O)(=O)N(CC(=O)NO)c1ccc(Oc2ccccc2)cc1 | 147 | 383 |  | IC50 (Interstitial collagenase): > 10000 nM |
| CO[C@H](CN(c1ccc(Oc2ccc(C)cc2)cc1)S(C)(=O)=O)C(=O)NO |  | 13 |  |  |
| CC(C)C(=O)N(C[C@H](O)C(=O)NO)c1ccc(Oc2ccc(Cl)cc2)cc1 | 286 | 242 |  |  |
| Cc1ccc(C#Cc2ccc(N(C[C@H](O)C(=O)NO)S(C)(=O)=O)cc2)cc1 | 47 | 44 | 1.1 |  |
| CS(=O)(=O)N(C[C@H](O)C(=O)NO)c1ccc(-c2ccccc2)cc1 |  |  |  | inhibition [4]: 79%; inhibition [5]: 87% |
| CS(=O)(=O)N(C[C@H](O)C(=O)NO)c1ccc(Oc2ccc(C(F)(F)F)cc2)cc1 |  |  | 9.9 |  |
| Cc1ccc(Oc2ccc(N(C[C@@H](O)C(=O)NO)S(C)(=O)=O)cc2)cc1 | 67 | 12 |  |  |
| Cc1ccc(Oc2ccc(N(C[C@H](O)C(=O)NO)S(=O)(=O)Cc3ccccc3)cc2)cc1 |  |  | 6.3 |  |
| Cc1ccc(Oc2ccc(N(CC(C)(O)C(=O)NO)S(C)(=O)=O)cc2)cc1 (racemic) | 20 | 5.5 |  | solubility [6]: 28 µg/mL (≈ 71 µM); IC50 (Interstitial collagenase): > 10000 nM; Vd [7]: 1.5 L/kg; half-life [8]: 10 min; solubility [9]: < 5 µg/mL; half-life [10]: 43.2 min; AUC [11]: 220 ng·h/mL; half-life [12]: 103 min; Cmax [13]: 1500 nM; clearance [14]: 41.5 mL/min/kg |
| Cc1ccc(Oc2ccc(N(CCC(=O)NO)S(C)(=O)=O)cc2)cc1 | 61 | 6.6 |  | IC50 (Interstitial collagenase): > 10000 nM |
| CS(=O)(=O)N(C[C@H](O)C(=O)NO)c1ccc(Oc2ccccc2)cc1 | 247 | 39 | 6.3 |  |
| CS(=O)(=O)N(C[C@H](O)C(=O)NO)c1ccc(OCc2ccc(C(F)(F)F)cc2)cc1 | 2920 | 1490 | 1.9 | IC50 (Interstitial collagenase): > 10000 nM |
| Cc1ccc(Oc2ccc(N(C[C@H](O)C(=O)NO)S(C)(=O)=O)cc2)cc1 |  |  |  | solubility [6]: 28 µg/mL (≈ 73.6 µM); Vd [7]: 1.4 L/kg; solubility [9]: < 5 µg/mL; half-life [10]: 25.8 min; AUC [11]: 180 ng·h/mL; Cmax [13]: 1300 nM; clearance [14]: 47.5 mL/min/kg |
| CC(=O)N(C[C@H](O)C(=O)NO)c1ccc(Oc2ccc(Cl)cc2)cc1 | 1260 | 933 |  |  |
| Cc1ccc(Oc2ccc(N(C[C@H](O)C(=O)NO)S(=O)(=O)Cc3ccncc3)cc2)cc1 |  |  | 6.4 |  |
| CS(=O)(=O)N(C[C@H](O)C(=O)NO)c1ccc(Oc2ccc(Cl)cc2)cc1 |  |  | 7.4 |  |
| COc1ccc(C#Cc2ccc(N(C[C@H](O)C(=O)NO)S(C)(=O)=O)cc2)cc1 | 32 |  | 0.4 | IC50 (Interstitial collagenase): > 10000 nM |
